The source made the active and inactive calls. The rule behind the calls is not given here.
Tests used:
A549 [1] = experiment: Induction of apoptosis in human A549 cells assessed as induction of ROS production at 5 mM after 12 hrs using DCF-DA staining by flow cytometry analysis relative to control; assay type: functional
Procedure, shortened: (§1)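 Intracellular ROS in A549 cells after 12 h at 1, 3, 10, 30 μM, with 5 mM H2O2 as reference, measured by flow cytometry with DCF-DA probe; fold fluorescence over vehicle control; mean ± SEM, three independent determinations.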

A549 [2] = experiment: Cell cycle arrest in human A549 cells assessed as accumulation at S phase at 10 uM after 24 hrs using propidium iodide staining by flow cytometry analysis (reference value: 12 +/- 1.4%); assay type: functional
A549 [3] = experiment: Cell cycle arrest in human A549 cells assessed as accumulation at G2/M phase at 10 uM after 48 hrs using propidium iodide staining by flow cytometry analysis (reference value: 31.9 +/- 1.4%); assay type: functional
A549 [4] = experiment: Cytotoxicity against human A549 cells after 48 hrs by SRB assay; assay type: functional, cell-based
Procedure, shortened: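 A549 cells exposed to a range of concentrations for 48 h, fixed and stained with sulforhodamine B to measure cell number; IC50 from three independent determinations, mean ± SEM.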

A549 [5] = experiment: Induction of apoptosis in human A549 cells assessed as downregulation of cyclin D1, cyclin E, Cdk 2, and Cdk 4 protein levels at 10 uM after 6 to 36 hrs by Western blot analysis; assay type: functional, cell-based
Procedure, shortened: (§2)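 A549 lysates after 10 μM for 6, 12, 24, 36 h, or 1, 3, 10 μM for 24 h; 40 μg protein on 8–12% SDS gels, PVDF transfer, primary antibodies 1 h at room temperature, ECL detection; three independent experiments.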

A549 [6] = experiment: Induction of apoptosis in human A549 cells assessed as loss of mitochondrial membrane potential at 10 to 30 uM after 12 to 24 hrs by flow cytometry analysis; assay type: functional, cell-based
Procedure, shortened: (§3)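 A549 cells treated 12 and 24 h, stained with rhodamine 123 for 30 min at 37 °C; mean fluorescence by FACScan flow cytometry; CCCP (50 μM) used as depolarising control; mean ± SEM of three independent determinations.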

SW1353 = experiment: Cytotoxicity against human SW1353 cells after 48 hrs by SRB assay; conditions: SW1353, 48 h
A549 [7] = experiment: Induction of apoptosis in human A549 cells assessed as downregulation of cyclin D1, cyclin E, Cdk 2, and Cdk 4 protein levels after 24 hrs by Western blot analysis; assay type: functional, cell-based; procedure, shortened: as §2
A549 [8] = experiment: Cell cycle arrest in human A549 cells assessed as accumulation at sub-G1 phase at 10 uM after 48 hrs using propidium iodide staining by flow cytometry analysis (reference value: 1.5 +/- 0.1%); assay type: functional
[9] = Cytotoxicity against human HuH7 cells after 48 hrs by SRB assay; conditions: Huh-7, 48 h
A549 [10] = experiment: Induction of apoptosis in human A549 cells assessed as DNA level after 24 to 48 hrs using propidium iodide staining by flow cytometry analysis; assay type: functional, cell-based
Procedure, shortened: (§4)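 A549 cells treated at 3, 10 or 30 μM for 24, 36 or 48 h, fixed, stained with propidium iodide; hypodiploid apoptotic fraction counted by FACScan flow cytometry; mean ± SEM of three determinations versus vehicle control.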

A549 [11] = experiment: Cell cycle arrest in human A549 cells assessed as accumulation at sub-G1 phase at 10 uM after 36 hrs using propidium iodide staining by flow cytometry analysis (reference value: 1.7 +/- 0.4%); assay type: functional
A549 [12] = experiment: Cell cycle arrest in human A549 cells assessed as accumulation at S phase at 10 uM after 36 hrs using propidium iodide staining by flow cytometry analysis (reference value: 9.6 +/- 0.9%); assay type: functional
A549 [13] = experiment: Induction of apoptosis in human A549 cells assessed as proteolytic cleavage of inactive procaspase-8, 9, and 3 into active caspase-8, 9, and 3 at 10 uM by Western blot analysis; assay type: functional, cell-based; conditions: TDE = time-dependent effect
Procedure, shortened: (§5)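 A549 cells given 10 μM for 6, 12, 24, 36 h; lysates blotted (40 μg protein, SDS-PAGE, PVDF) for caspase-3/-8/-9, PARP, survivin, Bad, Bcl-xL; ECL detection; survivin bands quantified densitometrically; three independent experiments.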

A549 [14] = experiment: Induction of apoptosis in human A549 cells assessed as induction of ROS production at 3 uM after 12 hrs using DCF-DA staining by flow cytometry analysis relative to control; assay type: functional; procedure, shortened: as §1
A549 [15] = experiment: Cell cycle arrest in human A549 cells assessed as accumulation at G2/M phase at 10 uM after 24 hrs using propidium iodide staining by flow cytometry analysis (reference value: 35.2 +/- 2.3%); assay type: functional
A549 [16] = experiment: Induction of apoptosis in human A549 cells assessed as induction of ROS production at 10 uM using DCF-DA staining by flow cytometry analysis relative to control; assay type: functional, cell-based; conditions: TDE = time-dependent effect
Procedure, shortened: (§6)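 Cells pretreated 1 h with or without 1 mM Tiron, then 10 μM for 1, 3 or 5 h; intracellular ROS read by DCF-DA flow cytometry; mean ± SEM of three independent determinations versus vehicle.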

A549 [17] = experiment: Induction of apoptosis in human A549 cells assessed as induction of cleaved PARP protein expression at 10 uM after 26 to 36 hrs by Western blot analysis; assay type: functional, cell-based; conditions: in the assay text read “24 to 36 hrs” for “26 to 36 hrs”; procedure, shortened: as §5
A549 [18] = experiment: Induction of apoptosis in human A549 cells assessed as reduction of Bad proteins expression at 10 uM after 6 to 36 hrs by Western blot analysis; assay type: functional, cell-based; procedure, shortened: as §5
A549 [19] = experiment: Induction of apoptosis in human A549 cells assessed as induction of ROS production at 10 uM after 12 hrs using DCF-DA staining by flow cytometry analysis relative to control; assay type: functional; procedure, shortened: as §1
A549 [20] = experiment: Induction of apoptosis in human A549 cells assessed as induction of ROS production after 12 hrs using DCF-DA staining by flow cytometry analysis; assay type: functional, cell-based; procedure, shortened: as §1
A549 [21] = experiment: Cell cycle arrest in human A549 cells assessed as accumulation at G0/G1 phase at 10 uM after 24 hrs using propidium iodide staining by flow cytometry analysis (reference value: 51 +/- 1.1%); assay type: functional
A549 [22] = experiment: Induction of apoptosis in human A549 cells assessed as induction of ROS production at 10 uM after 5 hrs using DCF-DA staining by flow cytometry analysis in presence of Tiron; assay type: functional, cell-based; procedure, shortened: as §6
A549 [23] = experiment: Cytotoxicity against human A549 cells after 48 hrs by MTT assay; assay type: functional, cell-based
Procedure, shortened: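 Viability of A549 cells measured by mitochondrial MTT reduction after 24 and 48 h incubation with indicated concentrations; IC50 at 48 h; mean ± SEM of three determinations, each in triplicate.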

A549 [24] = experiment: Induction of apoptosis in human A549 cells assessed as DNA level at 3 to 30 uM using propidium iodide staining by flow cytometry analysis; assay type: functional, cell-based; conditions: TDE = time-dependent effect; procedure, shortened: as §4
A549 [25] = experiment: Induction of apoptosis in human A549 cells assessed as increase in expression of LC3-II at 10 uM by Western blot analysis; assay type: functional, cell-based; conditions: TDE = time-dependent effect
Procedure, shortened: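 A549 cells with or without 10 μM for 6, 12, 24, 36 h; LC3 detected by Western blot with ECL; LC3 II band quantified by image analysis; three independent experiments.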

A549 [26] = experiment: Cell cycle arrest in human A549 cells assessed as accumulation at G0/G1 phase at 10 uM after 36 hrs using propidium iodide staining by flow cytometry analysis (reference value: 53.1 +/- 1.2%); assay type: functional
A549 [27] = experiment: Cell cycle arrest in human A549 cells assessed as accumulation at sub-G1 phase at 10 uM after 24 hrs using propidium iodide staining by flow cytometry analysis (reference value: 2 +/- 0.3%); assay type: functional
Caco-2 = experiment: Cytotoxicity against human Caco2 cells after 48 hrs by SRB assay; conditions: Caco-2, 48 h
A549 [28] = experiment: Induction of apoptosis in human A549 cells assessed as induction of ROS production at 1 uM after 12 hrs using DCF-DA staining by flow cytometry analysis relative to control; assay type: functional; procedure, shortened: as §1
[29] = Cytotoxicity against human HT1080 cells after 48 hrs by SRB assay; conditions: HT-1080, 48 h
[30] = Cytotoxicity against human Hep3B cells after 48 hrs by SRB assay
A549 [31] = experiment: Cell cycle arrest in human A549 cells assessed as accumulation at G0/G1 phase at 10 uM after 48 hrs using propidium iodide staining by flow cytometry analysis (reference value: 57.3 +/- 0.9%); assay type: functional
A549 [32] = experiment: Induction of apoptosis in human A549 cells assessed as reduction of survivin expression at 10 uM by Western blot analysis; assay type: functional, cell-based; conditions: TDE = time-dependent effect; procedure, shortened: as §5
A549 [33] = experiment: Cell cycle arrest in human A549 cells assessed as accumulation at S phase at 10 uM after 48 hrs using propidium iodide staining by flow cytometry analysis (reference value: 9.5 +/- 0.7%); assay type: functional
A549 [34] = experiment: Induction of apoptosis in human A549 cells assessed as induction of ROS production at 30 uM after 12 hrs using DCF-DA staining by flow cytometry analysis relative to control; assay type: functional; procedure, shortened: as §1
A549 [35] = experiment: Induction of apoptosis in human A549 cells assessed as reduction of Bcl-xL expression at 10 uM after 6 to 36 hrs by Western blot analysis; assay type: functional, cell-based; procedure, shortened: as §5
A549 [36] = experiment: Cell cycle arrest in human A549 cells assessed as accumulation at G2/M phase at 10 uM after 36 hrs using propidium iodide staining by flow cytometry analysis (reference value: 35.8 +/- 1.8%); assay type: functional
A549 [37] = experiment: Induction of apoptosis in human A549 cells assessed as loss of mitochondrial membrane potential at 50 uM after 12 to 24 hrs by flow cytometry analysis; assay type: functional, cell-based; procedure, shortened: as §3
A549 [38] = experiment: Induction of apoptosis in human A549 cells assessed as hypodiploid DNA content at 10 to 20 uM after 48 hrs by flow cytometry analysis in presence of Z-VAD-fmk; assay type: functional, cell-based
Procedure, shortened: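 Cells preincubated 2 h with or without 50 μM Z-VAD-fmk, then exposed to indicated concentrations for 48 h; hypodiploid DNA content read by flow cytometry; mean ± SEM of three independent determinations.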

Structure (SMILES): CC1CC(=O)c2c(cc3c(-c4c(O)cc(O)c5c(O)c6c(cc45)OC(C)CC6=O)c(O)cc(O)c3c2O)O1 (configuration not stated) [CEPHALOCHROMIN]
- fold change (FC) (A549 [1]): 7.2
- Activity (A549 [2]): 3.9%
- Activity (A549 [3]): 27.9%
- Activity (A549 [4]): Dose-dependent effect
- IC50 (A549 [4]; A549, 48 h): 2.72 µM
- Activity (A549 [5]): Active
- Activity (A549 [6]): Active
- IC50 (SW1353): 3.54 µM
- Activity (A549 [7]): Dose-dependent effect
- Activity (A549 [8]): 15.5%
- IC50 [9]: 4.64 µM
- Activity (A549 [10]): Dose-dependent effect
- Activity (A549 [11]): 9.8%
- Activity (A549 [12]): 4.2%
- Activity (A549 [13]): tde
- fold change (FC) (A549 [14]): 1.89
- Activity (A549 [15]): 32.7%
- Activity (A549 [16]): tde
- Activity (A549 [17]): Active
- Activity (A549 [18]): inactive
- fold change (FC) (A549 [19]): 2.87
- Activity (A549 [20]): Dose-dependent effect
- Activity (A549 [21]): 59.6%
- Activity (A549 [22]): inactive
- Activity (A549 [23]): Dose-dependent effect
- IC50 (A549 [23]; A549, 48 h): 5.22 µM
- Activity (A549 [24]): tde
- Activity (A549 [25]): tde
- Activity (A549 [26]): 53.7%
- Activity (A549 [27]): 3.8%
- IC50 (Caco-2): 12.4 µM
- fold change (FC) (A549 [28]): 1.24
- IC50 [29]: 4.98 µM
- IC50 [30]: 14.3 µM
- Activity (A549 [31]): 52.1%
- Activity (A549 [32]): tde
- Activity (A549 [33]): 4.4%
- fold change (FC) (A549 [34]): 4.65
- Activity (A549 [35]): Active
- Activity (A549 [36]): 32.3%
- Activity (A549 [37]): Active
- Activity (A549 [38]): inactive
